From ChEMBL document CHEMBL1143066, “Characterization and optimization of selective, nonpeptidic inhibitors of cathepsin S with an unprecedented binding mode” (J Med Chem, 2007)

Assays:
Cathepsin S = Cathepsin S (Homo sapiens, UniProt P25774); test: Inhibition of cathepsin S
Summary of the method: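 Cathepsin S 0.7 nM with inhibitor (added in DMSO), 5 min at 37 °C in pH 6.1 phosphate buffer containing NaCl, DTT, EDTA and Tween-20. IC50 from V_i/V_o plot, converted to K_i via IC50 − E_t/2.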

Cathepsin K = molecular target: T1, Cathepsin K (Homo sapiens, UniProt P43235); test: Inhibition of cathepsin K
T1 sequence (P43235 whole entry): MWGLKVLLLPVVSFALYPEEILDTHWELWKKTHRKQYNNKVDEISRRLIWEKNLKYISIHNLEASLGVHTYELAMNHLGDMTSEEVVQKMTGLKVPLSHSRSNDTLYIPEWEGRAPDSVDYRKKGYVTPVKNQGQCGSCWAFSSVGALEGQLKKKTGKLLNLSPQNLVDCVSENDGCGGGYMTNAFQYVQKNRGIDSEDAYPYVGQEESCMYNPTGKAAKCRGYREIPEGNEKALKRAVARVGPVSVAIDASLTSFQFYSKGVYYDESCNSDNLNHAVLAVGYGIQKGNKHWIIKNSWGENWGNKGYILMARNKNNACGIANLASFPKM
Summary of the method: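 Cathepsin K at 10 nM, preincubated 5 min at 37 °C with DMSO-delivered inhibitor in pH 6.1 sodium phosphate buffer with NaCl, DTT, EDTA, Tween-20. Then 2.5 µM Cbz-Phe-Arg-AMC; AMC release monitored for 5 min (ex 355/em 450 nm). Duplicates at five inhibitor concentrations giving 10–90% inhibition. K_i = IC50 − E_t/2, with IC50 from V_i/V_o versus concentration.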

Procathepsin L = Procathepsin L (Homo sapiens, UniProt P07711); test: Inhibition of cathepsin L
Sequence of Procathepsin L (P07711 whole entry): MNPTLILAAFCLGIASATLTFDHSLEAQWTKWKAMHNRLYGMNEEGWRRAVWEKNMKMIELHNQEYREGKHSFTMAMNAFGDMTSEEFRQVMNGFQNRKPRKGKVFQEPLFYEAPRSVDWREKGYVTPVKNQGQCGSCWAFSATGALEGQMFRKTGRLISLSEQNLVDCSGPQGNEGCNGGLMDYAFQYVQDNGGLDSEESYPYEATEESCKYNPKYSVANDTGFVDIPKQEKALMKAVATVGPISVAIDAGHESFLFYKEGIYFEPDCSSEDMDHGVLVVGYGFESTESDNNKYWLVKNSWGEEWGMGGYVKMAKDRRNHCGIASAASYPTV

Cathepsin B = Cathepsin B (Homo sapiens, UniProt P07858); test: Inhibition of cathepsin B
Summary of the method: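 Cathepsin B (2 nM) in pH 6.1 phosphate/NaCl/DTT/EDTA/Tween-20 buffer, preincubated with inhibitor (in DMSO) for 5 min at 37 °C. Cbz-Phe-Arg-AMC 2.5 µM then added and AMC followed for 5 min (ex 355/em 450 nm). Five inhibitor levels spanning 10–90% inhibition, in duplicate. IC50 from V_i/V_o plots, converted as K_i = IC50 − E_t/2.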

Sequence of Cathepsin S (P25774 whole entry): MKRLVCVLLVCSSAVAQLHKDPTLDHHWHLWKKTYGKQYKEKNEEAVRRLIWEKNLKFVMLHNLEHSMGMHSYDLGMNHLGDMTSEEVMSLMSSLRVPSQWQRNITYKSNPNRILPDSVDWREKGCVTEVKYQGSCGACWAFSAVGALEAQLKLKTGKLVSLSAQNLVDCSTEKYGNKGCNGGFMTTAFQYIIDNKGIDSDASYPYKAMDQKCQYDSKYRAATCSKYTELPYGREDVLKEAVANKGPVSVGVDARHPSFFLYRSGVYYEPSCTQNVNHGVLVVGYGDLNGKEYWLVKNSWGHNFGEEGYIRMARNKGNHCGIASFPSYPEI

Structure (SMILES)	Ki (Cathepsin S) [µM]	Ki (Cathepsin K) [µM]	Ki (Procathepsin L) [µM]	Ki (Cathepsin B) [µM]
CC(C)Cc1ccc(-c2ccccc2OCC=O)c(F)c1F	0.0096	1.24	> 15	> 15
CCCc1ccc(-c2ccccc2OCC=O)c(F)c1F	0.0487	1.28		> 15
O=CCOc1ccccc1-c1ccc(F)c(F)c1F		1.51		> 15
